Source: ChEMBL document CHEMBL1142195, “A novel nonnucleoside analogue that inhibits human immunodeficiency virus type 1 isolates resistant to current nonnucleoside reverse transcriptase inhibitors” (Antimicrob Agents Chemother, 2007)

Legend:
Type in all cases: functional
[1] = tested on: Human immunodeficiency virus 1; test: Antiviral activity against HIV1 isolate with RT 103N, 108I, 190A mutation relative to wild type
[2] = tested on: Human immunodeficiency virus 1; test: Antiviral activity against HIV1 isolate with RT 101H mutation relative to wild type
[3] = tested on: Human immunodeficiency virus 1; test: Antiviral activity against HIV1 isolate with RT 238T mutation relative to wild type
Method in brief: (§1)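 Mutant RT clones built in pNL4-3.Luc.R−E− reporter, VSV-G-pseudotyped, single-round infection of HeLa-JC53 cells (15,000/well, MOI 0.03) with 1:4 serial compound dilutions in DMEM (phenol red-free), 2% FBS, 0.2% final DMSO; 48 h at 37°C, 5% CO2; luciferase chemiluminescence read-out. Fold change in EC50 relative to wild-type virus; mean of two tests.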

[4] = tested on: Human immunodeficiency virus 1; test: Antiviral activity against HIV1 isolate with RT 98G, 188L mutation relative to wild type; method in brief: as §1
[5] = tested on: Human immunodeficiency virus 1; test: Antiviral activity against HIV1 isolate with RT 106A, 190A mutation relative to wild type; method in brief: as §1
[6] = tested on: Human immunodeficiency virus 1; test: Antiviral activity against HIV1 isolate with RT 101R, 103N mutation relative to wild type
[7] = tested on: Human immunodeficiency virus 1; test: Antiviral activity against HIV1 isolate with RT 103N, 225H mutation relative to wild type; method in brief: as §1
[8] = tested on: Human immunodeficiency virus 1; test: Antiviral activity against HIV1 isolate with RT 108I, 181C, 190A mutation relative to wild type; method in brief: as §1
[9] = tested on: Human immunodeficiency virus 1; test: Antiviral activity against HIV1 isolate with RT 103S mutation relative to wild type; method in brief: as §1
[10] = tested on: Human immunodeficiency virus 1; test: Antiviral activity against HIV1 isolate with RT 230L mutation relative to wild type; method in brief: as §1
[11] = tested on: Human immunodeficiency virus 1; test: Antiviral activity against HIV1 isolate with RT 100F mutation relative to wild type
[12] = tested on: Human immunodeficiency virus 1; test: Antiviral activity against HIV1 isolate with RT 101Q mutation relative to wild type
[13] = tested on: Human immunodeficiency virus 1; test: Antiviral activity against HIV1 isolate with RT 103N, 106A mutation relative to wild type
[14] = tested on: Human immunodeficiency virus 1; test: Antiviral activity against HIV1 isolate with RT 188L mutation relative to wild type; method in brief: as §1
[15] = tested on: Human immunodeficiency virus 1; test: Antiviral activity against HIV1 isolate with RT 190E mutation relative to wild type; method in brief: as §1
[16] = tested on: Human immunodeficiency virus 1; test: Antiviral activity against HIV1 isolate with RT 101E, 103N mutation relative to wild type
[17] = tested on: Human immunodeficiency virus 1; test: Antiviral activity against HIV1 isolate with RT 106A, F227L mutation relative to wild type; method in brief: as §1
[18] = tested on: Human immunodeficiency virus 1; test: Antiviral activity against HIV1 isolate with RT 108I mutation relative to wild type; method in brief: as §1
[19] = tested on: Human immunodeficiency virus 1; test: Antiviral activity against HIV1 isolate with RT 98G, 108I, 181C mutation relative to wild type; method in brief: as §1
[20] = tested on: Human immunodeficiency virus 1; test: Antiviral activity against HIV1 isolate with RT 179D, 181C mutation relative to wild type; method in brief: as §1
[21] = tested on: Human immunodeficiency virus 1; test: Antiviral activity against HIV1 isolate with RT 188H mutation relative to wild type; method in brief: as §1
[22] = tested on: Human immunodeficiency virus 1; test: Antiviral activity against HIV1 isolate with RT 101Q, 190S mutation relative to wild type
[23] = tested on: Human immunodeficiency virus 1; test: Antiviral activity against HIV1 isolate with RT 101E, 190A mutation relative to wild type
[24] = tested on: Human immunodeficiency virus 1; test: Antiviral activity against HIV1 isolate with RT 236L mutation relative to wild type; method in brief: as §1
[25] = tested on: Human immunodeficiency virus 1; test: Antiviral activity against HIV1 isolate with RT 101P, 190A mutation relative to wild type
[26] = tested on: Human immunodeficiency virus 1; test: Antiviral activity against HIV1 isolate with RT 103N, 106M mutation relative to wild type
[27] = tested on: Human immunodeficiency virus 1; test: Antiviral activity against HIV1 isolate with RT 179A mutation relative to wild type; method in brief: as §1
[28] = tested on: Human immunodeficiency virus 1; test: Antiviral activity against HIV1 isolate with RT 98G, 101E, 181C, 190A mutation relative to wild type; method in brief: as §1
[29] = tested on: Human immunodeficiency virus 1; test: Antiviral activity against HIV1 isolate with RT 101H, 190A mutation relative to wild type
[30] = tested on: Human immunodeficiency virus 1; test: Antiviral activity against HIV1 isolate with RT 98G, 103N mutation relative to wild type; method in brief: as §1
[31] = tested on: Human immunodeficiency virus 1; test: Antiviral activity against HIV1 isolate with RT 98G, 190A mutation relative to wild type
Method in brief: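 VSV-G-pseudotyped pNL4-3.Luc.R−E− molecular clones carrying the RT mutations, single-round infection of HeLa-JC53 cells (15,000/well) at MOI 0.03. Compounds serially diluted 1:4 in DMSO then in phenol red-free DMEM with 2% FBS, final DMSO 0.2%. Incubated 48 h at 37°C, 5% CO2. Luciferase read-out by chemiluminescence gives the EC50. Fold change is relative to wt virus, mean of two tests.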

[32] = tested on: Human immunodeficiency virus 1; test: Antiviral activity against HIV1 isolate with RT 103Q mutation relative to wild type; method in brief: as §1
[33] = tested on: Human immunodeficiency virus 1; test: Antiviral activity against HIV1 isolate with RT 98G, 103N, 181C, 190A mutation relative to wild type; method in brief: as §1
[34] = tested on: Human immunodeficiency virus 1; test: Antiviral activity against HIV1 isolate with RT 106A mutation relative to wild type; method in brief: as §1
[35] = tested on: Human immunodeficiency virus 1; test: Antiviral activity against HIV1 isolate with RT 101E, 181C, 190A mutation relative to wild type
[36] = tested on: Human immunodeficiency virus 1; test: Antiviral activity against HIV1 isolate with RT 103N, 108I, 181C, 190A mutation relative to wild type
[37] = tested on: Human immunodeficiency virus 1; test: Antiviral activity against HIV1 isolate with RT 101Q, 103N, 225H mutation relative to wild type
[38] = tested on: Human immunodeficiency virus 1; test: Antiviral activity against HIV1 isolate with RT 101E mutation relative to wild type
[39] = tested on: Human immunodeficiency virus 1; test: Antiviral activity against HIV1 isolate with RT 98G, 100I, 103N mutation relative to wild type; method in brief: as §1
[40] = tested on: Human immunodeficiency virus 1; test: Antiviral activity against HIV1 isolate with RT 106I, 188L mutation relative to wild type; method in brief: as §1
[41] = tested on: Human immunodeficiency virus 1; test: Antiviral activity against HIV1 isolate with RT 103N, 108I, 181C mutation relative to wild type
[42] = tested on: Human immunodeficiency virus 1; test: Antiviral activity against HIV1 isolate with RT 238N mutation relative to wild type; method in brief: as §1
[43] = tested on: Human immunodeficiency virus 1; test: Antiviral activity against HIV1 isolate with RT 106I mutation relative to wild type; method in brief: as §1
[44] = tested on: Human immunodeficiency virus 1; test: Antiviral activity against HIV1 isolate with RT 227L mutation relative to wild type; method in brief: as §1
[45] = tested on: Human immunodeficiency virus 1; test: Antiviral activity against HIV1 isolate with RT 103N mutation relative to wild type
[46] = tested on: Human immunodeficiency virus 1; test: Antiviral activity against HIV1 isolate with RT 181C mutation relative to wild type; method in brief: as §1
[47] = tested on: Human immunodeficiency virus 1; test: Antiviral activity against HIV1 isolate with RT 190A mutation relative to wild type; method in brief: as §1
[48] = tested on: Human immunodeficiency virus 1; test: Antiviral activity against HIV1 isolate with RT 179T mutation relative to wild type; method in brief: as §1
[49] = tested on: Human immunodeficiency virus 1; test: Antiviral activity against HIV1 isolate with RT 101P, 103N mutation relative to wild type
[50] = tested on: Human immunodeficiency virus 1; test: Antiviral activity against HIV1 isolate with RT 101E, 190S mutation relative to wild type
[51] = tested on: Human immunodeficiency virus 1; test: Antiviral activity against HIV1 isolate with RT 98G, 181C mutation relative to wild type; method in brief: as §1
[52] = tested on: Human immunodeficiency virus 1; test: Antiviral activity against HIV1 isolate with RT 103N, 108I, 225H mutation relative to wild type
[53] = tested on: Human immunodeficiency virus 1; test: Antiviral activity against HIV1 isolate with RT 103N, 181C mutation relative to wild type

NS(=O)(=O)c1ccc(NC(=O)CSc2nnc(Br)n2-c2ccc(C3CC3)c3ccccc23)c(Cl)c1
Fold change [1]: 20 | Fold change [2]: 2.5 | Fold change [3]: 2.2 | Fold change [4]: >100 | Fold change [5]: >100 | Fold change [6]: 1.2 | Fold change [7]: 1.6 | Fold change [8]: >100 | Fold change [9]: 2.7 | Fold change [10]: 11 | Fold change [11]: 1.8 | Fold change [12]: 2.2 | Fold change [13]: 2.6 | Fold change [14]: 11 | Fold change [15]: >100 | Fold change [16]: 0.9 | Fold change [17]: >100 | Fold change [18]: 1.5 | Fold change [19]: 15 | Fold change [20]: >100 | Fold change [21]: 1.6 | Fold change [22]: 2.4 | Fold change [23]: 83 | Fold change [24]: 0.9 | Fold change [25]: 92 | Fold change [26]: 12 | Fold change [27]: 0.6 | Fold change [28]: 65 | Fold change [29]: 32 | Fold change [30]: 4.4 | Fold change [31]: 16 | Fold change [32]: 1.4 | Fold change [33]: 82 | Fold change [34]: 6 | Fold change [35]: >100 | Fold change [36]: >100 | Fold change [37]: 3.9 | Fold change [38]: 11 | Fold change [39]: 1.4 | Fold change [40]: 62 | Fold change [41]: 6.2 | Fold change [42]: 0.7 | Fold change [43]: 0.9 | Fold change [44]: 0.47 | Fold change [45]: 0.7 | Fold change [46]: 10 | Fold change [47]: 13 | Fold change [48]: 1.3 | Fold change [49]: 2.2 | Fold change [50]: 16 | Fold change [51]: 11 | Fold change [52]: 2.6 | Fold change [53]: 10

Cc1ccnc2c1NC(=O)c1cccnc1N2C1CC1 [NEVIRAPINE]
Fold change [1]: >100 | Fold change [2]: 12 | Fold change [3]: 100 | Fold change [4]: >100 | Fold change [5]: >100 | Fold change [6]: >100 | Fold change [7]: >100 | Fold change [8]: >100 | Fold change [9]: 39 | Fold change [10]: 46 | Fold change [11]: 2.4 | Fold change [12]: 2.8 | Fold change [13]: >100 | Fold change [14]: >100 | Fold change [15]: >100 | Fold change [16]: >100 | Fold change [17]: >100 | Fold change [18]: 2.3 | Fold change [19]: >100 | Fold change [20]: >100 | Fold change [21]: >100 | Fold change [22]: >100 | Fold change [23]: >100 | Fold change [24]: 0.5 | Fold change [25]: >100 | Fold change [26]: >100 | Fold change [27]: 0.4 | Fold change [28]: >100 | Fold change [29]: >100 | Fold change [30]: >100 | Fold change [31]: >100 | Fold change [32]: 1 | Fold change [33]: >100 | Fold change [34]: >100 | Fold change [35]: >100 | Fold change [36]: >100 | Fold change [37]: >100 | Fold change [38]: 42 | Fold change [39]: >100 | Fold change [40]: >100 | Fold change [41]: >100 | Fold change [42]: 1.9 | Fold change [43]: 1.1 | Fold change [44]: 2.1 | Fold change [45]: 51 | Fold change [46]: >100 | Fold change [47]: >100 | Fold change [48]: 0.5 | Fold change [49]: >100 | Fold change [50]: >100 | Fold change [51]: >100 | Fold change [52]: >100 | Fold change [53]: >100
